Experimental data taken from ChEMBL document CHEMBL1137180, “Synthesis and structure-activity relationship of a novel sulfone series of TNF-alpha converting enzyme inhibitors” (Bioorg Med Chem Lett, 2004).

Assays:
[1] = system: Caco-2; assay: Permeability action in Caco-2 cells; assay type: functional, Homo sapiens
[2] = target: T1, Interstitial collagenase (Homo sapiens, UniProt P03956); assay: Inhibition of Matrix metalloprotease-1 (MMP-1)
T1 sequence (P03956 whole entry): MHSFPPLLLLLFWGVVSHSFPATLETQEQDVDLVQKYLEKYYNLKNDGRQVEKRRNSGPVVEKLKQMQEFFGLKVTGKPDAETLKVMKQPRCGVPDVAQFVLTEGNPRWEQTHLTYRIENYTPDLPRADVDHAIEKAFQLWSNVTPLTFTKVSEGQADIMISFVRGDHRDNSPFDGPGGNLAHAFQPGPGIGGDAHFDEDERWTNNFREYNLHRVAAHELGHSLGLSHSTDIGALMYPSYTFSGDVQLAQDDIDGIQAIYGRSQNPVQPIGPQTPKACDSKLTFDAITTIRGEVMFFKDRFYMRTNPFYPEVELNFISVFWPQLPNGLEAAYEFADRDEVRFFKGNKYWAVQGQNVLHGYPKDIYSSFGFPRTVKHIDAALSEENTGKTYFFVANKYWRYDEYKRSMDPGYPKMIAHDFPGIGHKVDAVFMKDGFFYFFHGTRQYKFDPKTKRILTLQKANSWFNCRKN
In short: (§1)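 Inhibition is reported as Ki (nM) against each isolated MMP. Each value comes from a single determination, with no replicates.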

[3] = target: Disintegrin and metalloproteinase domain-containing protein 17 (Sus scrofa, UniProt O77636); assay: Inhibition of porcine Tumor necrosis factor- alpha converting enzyme (TACE, ADAM17)
[4] = target: 72 kDa type IV collagenase (Homo sapiens, UniProt P08253); assay: inhibition of Matrix metalloprotease-2 (MMP-2); in short: as §1
[5] = target: Collagenase 3 (Homo sapiens, UniProt P45452); assay: Inhibition of Matrix metalloprotease-13 (MMP-13); in short: as §1
[6] = target: Disintegrin and metalloproteinase domain-containing protein 17 (Homo sapiens, UniProt P78536); assay: Effect on TNF-Alpha release in LPS-stimulated human whole blood assay; assay type: functional, tissue-based
[7] = target: Matrix metalloproteinase-9 (Homo sapiens, UniProt P14780); assay: Inhibition of Matrix metalloprotease-9 (MMP-9); in short: as §1
[8] = system: Mus musculus; assay: Compound was tested for anti TNF-alpha activity using LPS mouse model at 5 mg/kg p.o.; assay type: functional; settings: route oral

Disintegrin and metalloproteinase domain-containing protein 17 (Sus scrofa, UniProt O77636), sequence (O77636 whole entry, the tested form may be a part): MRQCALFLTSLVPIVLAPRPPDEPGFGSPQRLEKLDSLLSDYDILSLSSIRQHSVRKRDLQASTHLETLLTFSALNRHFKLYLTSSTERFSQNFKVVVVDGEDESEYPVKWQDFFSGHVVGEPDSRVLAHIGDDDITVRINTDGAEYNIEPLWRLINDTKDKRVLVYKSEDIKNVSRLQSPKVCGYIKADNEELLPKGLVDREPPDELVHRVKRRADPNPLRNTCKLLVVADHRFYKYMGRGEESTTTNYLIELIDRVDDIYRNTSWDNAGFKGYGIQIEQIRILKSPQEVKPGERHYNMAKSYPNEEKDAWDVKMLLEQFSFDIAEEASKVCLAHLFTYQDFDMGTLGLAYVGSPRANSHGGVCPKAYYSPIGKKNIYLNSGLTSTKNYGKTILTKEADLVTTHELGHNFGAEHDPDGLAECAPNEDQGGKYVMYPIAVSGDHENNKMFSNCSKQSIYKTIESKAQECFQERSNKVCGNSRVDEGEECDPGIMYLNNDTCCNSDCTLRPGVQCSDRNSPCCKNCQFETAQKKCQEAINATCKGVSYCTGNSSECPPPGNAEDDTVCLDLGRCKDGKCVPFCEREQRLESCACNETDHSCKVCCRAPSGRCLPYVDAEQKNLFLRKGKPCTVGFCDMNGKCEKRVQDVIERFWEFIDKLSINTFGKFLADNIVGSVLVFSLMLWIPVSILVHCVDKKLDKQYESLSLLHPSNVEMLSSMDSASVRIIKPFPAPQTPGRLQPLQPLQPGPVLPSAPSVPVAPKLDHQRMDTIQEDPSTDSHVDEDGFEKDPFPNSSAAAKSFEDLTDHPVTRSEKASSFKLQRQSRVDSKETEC
Matrix metalloproteinase-9, sequence (P14780 whole entry): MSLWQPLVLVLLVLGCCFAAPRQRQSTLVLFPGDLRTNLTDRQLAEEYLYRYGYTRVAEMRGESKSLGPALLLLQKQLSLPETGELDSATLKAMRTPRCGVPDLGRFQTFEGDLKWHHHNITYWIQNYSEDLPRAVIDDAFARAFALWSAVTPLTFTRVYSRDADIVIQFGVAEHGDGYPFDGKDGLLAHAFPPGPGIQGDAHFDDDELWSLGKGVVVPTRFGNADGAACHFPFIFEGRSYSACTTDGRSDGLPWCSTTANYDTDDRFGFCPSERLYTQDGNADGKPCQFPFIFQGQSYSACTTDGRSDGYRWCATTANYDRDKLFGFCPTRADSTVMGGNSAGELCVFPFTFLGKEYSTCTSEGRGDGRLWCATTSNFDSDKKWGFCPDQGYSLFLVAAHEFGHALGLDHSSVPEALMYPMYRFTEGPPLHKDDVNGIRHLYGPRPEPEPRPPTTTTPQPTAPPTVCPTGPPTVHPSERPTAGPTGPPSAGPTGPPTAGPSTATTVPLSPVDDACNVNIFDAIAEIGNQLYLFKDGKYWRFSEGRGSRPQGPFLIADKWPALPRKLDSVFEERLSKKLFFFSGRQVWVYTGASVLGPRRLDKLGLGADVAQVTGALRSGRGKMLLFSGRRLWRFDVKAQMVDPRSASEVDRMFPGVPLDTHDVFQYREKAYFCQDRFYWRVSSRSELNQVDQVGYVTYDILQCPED
72 kDa type IV collagenase, sequence (P08253 whole entry): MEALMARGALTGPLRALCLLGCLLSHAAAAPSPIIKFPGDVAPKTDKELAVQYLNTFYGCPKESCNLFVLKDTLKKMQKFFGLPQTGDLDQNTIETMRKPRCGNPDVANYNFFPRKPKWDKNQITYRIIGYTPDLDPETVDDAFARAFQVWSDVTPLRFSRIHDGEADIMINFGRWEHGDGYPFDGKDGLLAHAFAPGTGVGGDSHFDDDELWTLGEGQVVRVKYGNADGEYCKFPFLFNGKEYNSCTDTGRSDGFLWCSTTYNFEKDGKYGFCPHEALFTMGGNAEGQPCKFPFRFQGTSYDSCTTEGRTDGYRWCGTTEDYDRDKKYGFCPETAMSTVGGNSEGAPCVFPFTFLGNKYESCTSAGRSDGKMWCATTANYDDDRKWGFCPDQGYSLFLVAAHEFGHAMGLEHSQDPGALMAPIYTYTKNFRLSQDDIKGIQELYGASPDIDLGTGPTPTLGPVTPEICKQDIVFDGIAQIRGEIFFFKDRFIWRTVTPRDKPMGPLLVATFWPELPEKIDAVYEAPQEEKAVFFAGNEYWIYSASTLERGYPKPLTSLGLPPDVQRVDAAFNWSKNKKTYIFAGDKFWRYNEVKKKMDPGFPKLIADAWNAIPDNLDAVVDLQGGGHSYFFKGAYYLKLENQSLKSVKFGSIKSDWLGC
Disintegrin and metalloproteinase domain-containing protein 17 (Homo sapiens, UniProt P78536), sequence (P78536 whole entry, the tested form may be a part): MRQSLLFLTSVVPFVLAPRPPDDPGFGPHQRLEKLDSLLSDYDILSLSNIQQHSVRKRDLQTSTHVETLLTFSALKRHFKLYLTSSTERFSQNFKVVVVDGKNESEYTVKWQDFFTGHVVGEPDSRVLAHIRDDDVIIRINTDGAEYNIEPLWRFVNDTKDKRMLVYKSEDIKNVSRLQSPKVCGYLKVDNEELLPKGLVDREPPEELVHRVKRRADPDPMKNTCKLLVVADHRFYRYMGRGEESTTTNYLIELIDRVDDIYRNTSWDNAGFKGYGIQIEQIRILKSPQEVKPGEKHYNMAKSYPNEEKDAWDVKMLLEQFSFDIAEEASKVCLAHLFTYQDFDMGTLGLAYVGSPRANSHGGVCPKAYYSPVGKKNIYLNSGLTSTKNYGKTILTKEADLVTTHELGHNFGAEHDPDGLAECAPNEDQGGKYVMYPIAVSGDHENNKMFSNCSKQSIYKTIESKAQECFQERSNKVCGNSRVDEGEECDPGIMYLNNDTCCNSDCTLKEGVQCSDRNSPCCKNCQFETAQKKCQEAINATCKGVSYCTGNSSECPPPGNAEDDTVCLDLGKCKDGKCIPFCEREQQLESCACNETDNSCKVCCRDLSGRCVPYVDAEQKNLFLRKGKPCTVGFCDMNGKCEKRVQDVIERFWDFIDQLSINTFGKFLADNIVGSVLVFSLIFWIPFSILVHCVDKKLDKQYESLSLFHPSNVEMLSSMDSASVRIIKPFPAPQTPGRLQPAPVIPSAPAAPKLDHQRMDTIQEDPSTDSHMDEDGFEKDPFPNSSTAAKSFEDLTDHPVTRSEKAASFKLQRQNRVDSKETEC

| SMILES | Caco-2 Papp [1] | Ki [2] | IC50 [3] | Ki [4] | Ki [5] | IC50 [6] | Ki [7] | inhibition in vivo at 5 mg/kg [8] |
| --- | --- | --- | --- | --- | --- | --- | --- | --- |
| Cc1cc(COc2ccc(S(=O)(=O)CC3(CC(=O)NO)CCCN3C)cc2)c2ccccc2n1 (stereo unspecified) | 1.6e-06 cm/s | > 4.9 µM | 2.9 nM | > 3.3 µM | 3.27 µM | > 3000 nM | > 2100 nM | – |
| Cc1cc(COc2ccc(S(=O)(=O)CC3CCNCC3C(=O)NO)cc2)c2ccccc2n1 (stereo unspecified) | 1e-07 cm/s | > 4.9 µM | < 1.5 nM | > 3.3 µM | > 5 µM | 250 nM | > 2100 nM | – |
| Cc1cc(COc2ccc(S(=O)(=O)CC3(CC(=O)NO)CCCO3)cc2)c2ccccc2n1 (stereo unspecified) | 5e-06 cm/s | > 4.9 µM | 1 nM | > 3.3 µM | > 5 µM | 913 nM | > 2100 nM | 57% |
| Cc1cc(COc2ccc(S(=O)(=O)CC3NCCCC3C(=O)NO)cc2)c2ccccc2n1 (stereo unspecified) | 1e-07 cm/s | > 4.9 µM | < 1 nM | > 3.3 µM | 0.754 µM | 240 nM | > 2100 nM | – |
| Cc1cc(COc2ccc(S(=O)(=O)CC3(CC(=O)NO)CCCCN3C)cc2)c2ccccc2n1 (stereo unspecified) | 5.1e-06 cm/s | > 4.9 µM | 5.1 nM | > 3.3 µM | > 5 µM | > 3000 nM | > 2100 nM | – |
| Cc1cc(COc2ccc(S(=O)(=O)CC3CN(C)CCC3C(=O)NO)cc2)c2ccccc2n1 (stereo unspecified) | 1e-07 cm/s | > 4.9 µM | < 1.9 nM | > 3.3 µM | > 5 µM | 190 nM | > 2100 nM | – |
| Cc1cc(COc2ccc(S(=O)(=O)CC3(CC(=O)NO)CCCN(C(C)C)C3)cc2)c2ccccc2n1 (stereo unspecified) | 2e-07 cm/s | > 4.9 µM | 2.7 nM | > 3.3 µM | > 5 µM | 506 nM | > 2100 nM | – |
| Cc1cc(COc2ccc(S(=O)(=O)CC3(CC(=O)NO)CCCC3)cc2)c2ccccc2n1 | 1.8e-05 cm/s | > 4.9 µM | < 0.8 nM | 1.57 µM | 0.804 µM | 420 nM | 1510 nM | – |
| Cc1cc(COc2ccc(S(=O)(=O)CC3(CC(=O)NO)CCN(C(C)C)C3)cc2)c2ccccc2n1 (stereo unspecified) | 2e-07 cm/s | > 4.9 µM | 1.6 nM | 1.33 µM | 0.653 µM | 77 nM | 2100 nM | 37% |
| CCC(C)N1CCCCC1(CC(=O)NO)CS(=O)(=O)c1ccc(OCc2cc(C)nc3ccccc23)cc1 (stereo unspecified) | – | > 4.9 µM | < 48 nM | > 3.3 µM | – | – | > 5000 nM | – |
| Cc1cc(COc2ccc(S(=O)(=O)CC3(CC(=O)NO)CCNC3)cc2)c2ccccc2n1 (stereo unspecified) | 1e-07 cm/s | > 4.9 µM | 1.5 nM | > 3.3 µM | 3.27 µM | 76 nM | > 2100 nM | 34% |
| Cc1cc(COc2ccc(S(=O)(=O)CC3(CC(=O)NO)CCCN3CC(C)C)cc2)c2ccccc2n1 (stereo unspecified) | 7e-07 cm/s | > 4.9 µM | 20 nM | 1.33 µM | > 5 µM | – | > 2100 nM | – |
| Cc1cc(COc2ccc(S(=O)(=O)CC3(CC(=O)NO)CCNCC3)cc2)c2ccccc2n1 | 1e-07 cm/s | > 4.9 µM | 14 nM | > 3.3 µM | > 5 µM | – | > 2100 nM | 57% |
| Cc1cc(COc2ccc(S(=O)(=O)CC3(CC(=O)NO)CCOCC3)cc2)c2ccccc2n1 | – | > 4.9 µM | < 1 nM | > 3.3 µM | > 5 µM | 258 nM | > 2100 nM | – |
| Cc1cc(COc2ccc(S(=O)(=O)CC3CCN(C(C)C)CC3C(=O)NO)cc2)c2ccccc2n1 (stereo unspecified) | 6.5e-07 cm/s | > 4.9 µM | < 11 nM | > 3.3 µM | > 5 µM | > 1000 nM | > 2100 nM | – |
| Cc1cc(COc2ccc(S(=O)(=O)CC3(CC(=O)NO)CCN(C)CC3)cc2)c2ccccc2n1 | 2e-07 cm/s | > 4.9 µM | < 2 nM | > 3.3 µM | 2.61 µM | 102 nM | > 2100 nM | – |
| Cc1cc(COc2ccc(S(=O)(=O)CC3CCN(C)CC3C(=O)NO)cc2)c2ccccc2n1 (stereo unspecified) | 2e-07 cm/s | > 4.9 µM | 6.5 nM | > 3.3 µM | > 5 µM | 510 nM | > 2100 nM | – |
| Cc1cc(COc2ccc(S(=O)(=O)CC3(CC(=O)NO)COC3)cc2)c2ccccc2n1 | – | > 4.9 µM | 1 nM | > 3.3 µM | > 5 µM | 595 nM | > 2100 nM | – |
| Cc1cc(COc2ccc(S(=O)(=O)CC3C(C(=O)NO)CCCN3C)cc2)c2ccccc2n1 (stereo unspecified) | – | > 4.9 µM | < 1.1 nM | > 3.3 µM | > 5 µM | > 3000 nM | > 2100 nM | – |
| CC(=O)N1CCCC1(CC(=O)NO)CS(=O)(=O)c1ccc(OCc2cc(C)nc3ccccc23)cc1 (stereo unspecified) | 6e-07 cm/s | > 4.9 µM | 660 nM | > 3.3 µM | > 5 µM | – | > 2100 nM | – |
| CCCCCN1CCC(CC(=O)NO)(CS(=O)(=O)c2ccc(OCc3cc(C)nc4ccccc34)cc2)C1 (stereo unspecified) | – | > 4.9 µM | 3.4 nM | > 3.3 µM | 1.76 µM | 418 nM | > 2100 nM | 22% |
| Cc1cc(COc2ccc(S(=O)(=O)CC3(CC(=O)NO)CCCN3)cc2)c2ccccc2n1 (stereo unspecified) | 4e-07 cm/s | > 4.9 µM | 1 nM | > 3.3 µM | > 5 µM | 403 nM | > 2100 nM | 19% |
| Cc1cc(COc2ccc(S(=O)(=O)CC3(CC(=O)NO)CCCCC3)cc2)c2ccccc2n1 | 2.2e-05 cm/s | > 4.9 µM | < 1 nM | 1.4 µM | 1.21 µM | 867 nM | > 2100 nM | 59% |
| Cc1cc(COc2ccc(S(=O)(=O)CC3(CC(=O)NO)CCN(C)C3)cc2)c2ccccc2n1 (stereo unspecified) | 3e-07 cm/s | > 4.9 µM | 3.2 nM | > 3.3 µM | > 5 µM | 109 nM | > 2100 nM | 28% |
